Test results as given in ChEMBL document CHEMBL1944507, “Structure-activity relationships for amide-, carbamate-, and urea-linked analogues of the tuberculosis drug (6S)-2-nitro-6-{[4-(trifluoromethoxy)benzyl]oxy}-6,7-dihydro-5H-imidazo[2,1-b][1,3]oxazine (PA-824)” (J Med Chem, 2012).
In brackets after ≈: the same amount, converted by molar mass.

What was measured:
[1] = tested on: Mycobacterium tuberculosis; test: Antimicrobial activity against Mycobacterium tuberculosis H37Rv ATCC 27294 harboring pFCA-lux AB gene measured under aerobic condition after 8 days by luminescence analysis; type: functional; settings: H37Rv ATCC 27294, 192 h
Method in brief: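 MABA: replicating M. tb H37Rv exposed to compound aerobically for 8 days. […] Mean of at least two independent determinations ± SD.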

[2] = tested on: Mycobacterium tuberculosis; test: Antimicrobial activity against Mycobacterium tuberculosis H37Rv ATCC 27294 harboring pFCA-lux AB gene measured under anaerobic condition after 11 days by luminescence analysis; type: functional; settings: H37Rv ATCC 27294, 264 h
Method in brief: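 LORA: luminescence-based low-oxygen-recovery assay on nonreplicating M. tb, 11-day anaerobic exposure. MIC is the mean of at least two independent determinations ± SD.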

Structure (SMILES): O=C(Nc1ccc(-c2ccc(F)cc2)cc1)O[C@@H]1COc2nc([N+](=O)[O-])cn2C1
- MIC [1]: 1.3 µM (≈ 0.518 µg/mL)
- MIC [2]: 18 µM (≈ 7.17 µg/mL)

Structure (SMILES): O=C(Nc1ccc(-c2ccc(OC(F)(F)F)cc2)cc1)O[C@@H]1COc2nc([N+](=O)[O-])cn2C1
- MIC [1]: 0.05 µM (≈ 0.0232 µg/mL)
- MIC [2]: > 32 µM

Structure (SMILES): O=C(Nc1ccc(-c2ccc(C(F)(F)F)nc2)cc1)O[C@@H]1COc2nc([N+](=O)[O-])cn2C1
- MIC [1]: 0.25 µM (≈ 0.112 µg/mL)
- MIC [2]: 4.1 µM (≈ 1.84 µg/mL)

Structure (SMILES): O=C(Nc1ccc(-c2ccc(F)nc2)cc1)O[C@@H]1COc2nc([N+](=O)[O-])cn2C1
- MIC [1]: 0.13 µM (≈ 0.0519 µg/mL)
- MIC [2]: 4.3 µM (≈ 1.72 µg/mL)

Structure (SMILES): O=C(Nc1ccc(-c2ccnc(C(F)(F)F)c2)cc1)O[C@@H]1COc2nc([N+](=O)[O-])cn2C1
- MIC [1]: 0.75 µM (≈ 0.337 µg/mL)
- MIC [2]: 6.2 µM (≈ 2.79 µg/mL)

Structure (SMILES): O=C(NCc1ccc(-c2ccc(C(F)(F)F)cc2)cc1)O[C@@H]1COc2nc([N+](=O)[O-])cn2C1
- MIC [1]: 0.24 µM (≈ 0.111 µg/mL)
- MIC [2]: > 32 µM

Structure (SMILES): O=C(NCc1ccc(-c2ccc(F)cc2)cc1)O[C@@H]1COc2nc([N+](=O)[O-])cn2C1
- MIC [1]: 0.11 µM (≈ 0.0454 µg/mL)
- MIC [2]: 4.5 µM (≈ 1.86 µg/mL)

Structure (SMILES): O=C(NCc1ccc(-c2ccc(OC(F)(F)F)cc2)cc1)O[C@@H]1COc2nc([N+](=O)[O-])cn2C1
- MIC [1]: 0.52 µM (≈ 0.249 µg/mL)
- MIC [2]: 2.4 µM (≈ 1.15 µg/mL)

Structure (SMILES): O=C(NCc1ccc(-c2ccc(C(F)(F)F)nc2)cc1)O[C@@H]1COc2nc([N+](=O)[O-])cn2C1
- MIC [1]: 0.69 µM (≈ 0.32 µg/mL)
- MIC [2]: 11 µM (≈ 5.1 µg/mL)

Structure (SMILES): O=C(O[C@@H]1COc2nc([N+](=O)[O-])cn2C1)N1CCN(c2ccc(OC(F)(F)F)cc2)CC1
- MIC [1]: 0.033 µM (≈ 0.0151 µg/mL)
- MIC [2]: 1.1 µM (≈ 0.503 µg/mL)

Structure (SMILES): O=C(O[C@@H]1COc2nc([N+](=O)[O-])cn2C1)N1CC[C@H](Oc2ccc(OC(F)(F)F)cc2)C1
- MIC [1]: 0.06 µM (≈ 0.0275 µg/mL)
- MIC [2]: 1.6 µM (≈ 0.733 µg/mL)

Structure (SMILES): O=C(O[C@@H]1COc2nc([N+](=O)[O-])cn2C1)N1CCC(Oc2ccc(C(F)(F)F)nc2)CC1
- MIC [1]: 0.14 µM (≈ 0.064 µg/mL)
- MIC [2]: 27 µM (≈ 12.3 µg/mL)

Structure (SMILES): CN(Cc1ccc(OC(F)(F)F)cc1)C1CCN(C(=O)O[C@@H]2COc3nc([N+](=O)[O-])cn3C2)CC1
- MIC [1]: 0.18 µM (≈ 0.0899 µg/mL)
- MIC [2]: 26 µM (≈ 13 µg/mL)

Structure (SMILES): O=C(COc1ccc(-c2ccc(C(F)(F)F)cc2)cc1)N[C@@H]1COc2nc([N+](=O)[O-])cn2C1
- MIC [1]: 0.25 µM (≈ 0.116 µg/mL)
- MIC [2]: > 32 µM

Structure (SMILES): O=C(N[C@@H]1COc2nc([N+](=O)[O-])cn2C1)OCc1ccc(-c2ccc(F)cc2)cc1
- MIC [1]: 0.085 µM (≈ 0.0351 µg/mL)
- MIC [2]: 4.2 µM (≈ 1.73 µg/mL)

Structure (SMILES): O=C(N[C@@H]1COc2nc([N+](=O)[O-])cn2C1)OCc1ccc(-c2ccc(C(F)(F)F)cc2)cc1
- MIC [1]: 0.08 µM (≈ 0.037 µg/mL)
- MIC [2]: 4.5 µM (≈ 2.08 µg/mL)

Structure (SMILES): O=C(COc1ccc(-c2ccc(C(F)(F)F)nc2)cc1)N[C@@H]1COc2nc([N+](=O)[O-])cn2C1
- MIC [1]: 0.69 µM (≈ 0.32 µg/mL)
- MIC [2]: 30 µM (≈ 13.9 µg/mL)

Structure (SMILES): O=C(COc1ccc(-c2ccc(F)nc2)cc1)N[C@@H]1COc2nc([N+](=O)[O-])cn2C1
- MIC [1]: 0.69 µM (≈ 0.285 µg/mL)
- MIC [2]: 31 µM (≈ 12.8 µg/mL)

Structure (SMILES): O=C(COc1ccc(-c2ccc(OC(F)(F)F)cc2)cc1)N[C@@H]1COc2nc([N+](=O)[O-])cn2C1
- MIC [1]: 0.18 µM (≈ 0.0861 µg/mL)
- MIC [2]: 25 µM (≈ 12 µg/mL)

Structure (SMILES): O=C(COc1ccc(-c2ccc(F)cc2)cc1)N[C@@H]1COc2nc([N+](=O)[O-])cn2C1
- MIC [1]: 0.17 µM (≈ 0.0701 µg/mL)
- MIC [2]: 26 µM (≈ 10.7 µg/mL)

Structure (SMILES): O=C(Cc1ccc(-c2ccc(F)nc2)cc1)N[C@@H]1COc2nc([N+](=O)[O-])cn2C1
- MIC [1]: 0.68 µM (≈ 0.27 µg/mL)
- MIC [2]: > 32 µM

Structure (SMILES): O=C(Cc1ccc(-c2ccc(C(F)(F)F)nc2)cc1)N[C@@H]1COc2nc([N+](=O)[O-])cn2C1
- MIC [1]: 0.46 µM (≈ 0.206 µg/mL)
- MIC [2]: > 32 µM

Structure (SMILES): O=C(Cc1ccc(-c2ccc(OC(F)(F)F)cc2)cc1)N[C@@H]1COc2nc([N+](=O)[O-])cn2C1
- MIC [1]: 0.22 µM (≈ 0.102 µg/mL)
- MIC [2]: 5 µM (≈ 2.31 µg/mL)

Structure (SMILES): O=C(Cc1ccc(-c2ccc(C(F)(F)F)cc2)cc1)N[C@@H]1COc2nc([N+](=O)[O-])cn2C1
- MIC [1]: 0.44 µM (≈ 0.196 µg/mL)
- MIC [2]: 23 µM (≈ 10.3 µg/mL)

Structure (SMILES): O=C(Cc1ccc(-c2ccc(F)cc2)cc1)N[C@@H]1COc2nc([N+](=O)[O-])cn2C1
- MIC [1]: 0.33 µM (≈ 0.131 µg/mL)
- MIC [2]: 11 µM (≈ 4.36 µg/mL)

Structure (SMILES): O=C(CO[C@@H]1COc2nc([N+](=O)[O-])cn2C1)Nc1ccc(OC(F)(F)F)cc1
- MIC [1]: 0.24 µM (≈ 0.0965 µg/mL)
- MIC [2]: 7.8 µM (≈ 3.14 µg/mL)

Structure (SMILES): CN(C(=O)N(C)[C@@H]1COc2nc([N+](=O)[O-])cn2C1)c1ccc(OC(F)(F)F)cc1
- MIC [1]: 12 µM (≈ 4.98 µg/mL)
- MIC [2]: > 64 µM

Structure (SMILES): O=[N+]([O-])c1cn2c(n1)OC[C@@H](NC(=S)Nc1ccc(OC(F)(F)F)cc1)C2
- MIC [1]: 8 µM (≈ 3.23 µg/mL)
- MIC [2]: > 64 µM

Structure (SMILES): O=C(NCc1ccc(OC(F)(F)F)cc1)N[C@@H]1COc2nc([N+](=O)[O-])cn2C1
- MIC [1]: 0.27 µM (≈ 0.108 µg/mL)
- MIC [2]: 4.1 µM (≈ 1.65 µg/mL)

Structure (SMILES): CN(C(=O)O[C@@H]1COc2nc([N+](=O)[O-])cn2C1)c1ccc(OC(F)(F)F)cc1
- MIC [1]: 0.21 µM (≈ 0.0845 µg/mL)
- MIC [2]: 5.4 µM (≈ 2.17 µg/mL)

Structure (SMILES): O=C(NCc1ccc(OC(F)(F)F)cc1)O[C@@H]1COc2nc([N+](=O)[O-])cn2C1
- MIC [1]: 0.25 µM (≈ 0.101 µg/mL)
- MIC [2]: 17 µM (≈ 6.84 µg/mL)

Structure (SMILES): O=C(COc1ccc(OC(F)(F)F)cc1)N[C@@H]1COc2nc([N+](=O)[O-])cn2C1
- MIC [1]: 0.16 µM (≈ 0.0644 µg/mL)
- MIC [2]: 10 µM (≈ 4.02 µg/mL)

Structure (SMILES): O=[N+]([O-])c1cn2c(n1)OC[C@@H](NCc1ccc(OC(F)(F)F)cc1)C2
- MIC [1]: 0.22 µM (≈ 0.0788 µg/mL)
- MIC [2]: 5.3 µM (≈ 1.9 µg/mL)

Structure (SMILES): O=[N+]([O-])c1cn2c(n1)OC[C@@H](OCc1ccc(-c3ccc(OC(F)(F)F)cc3)cc1)C2
- MIC [1]: 0.35 µM (≈ 0.152 µg/mL)
